# Hits are enriched below; roughly 1.9% of the tested compounds scored in any of these assays.
# Yeast superoxide: caloric restriction mimetics inhibiting age-related superoxide in yeast. superoxide response (% of plate mean), % at 10 µM. S. cerevisiae aged cells, superoxide DHE fluorescence; active compounds read low. AID 2690. 330,000 compounds, 0.18% hits;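 active means superoxide response under a set limit, about three screen SD below normal, cut at about 65% in these data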;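 further: yeast aged for seven days with compound at 30 °C before DHE staining; 100% = average MFI of all compound-treated wells on the plate with controls excluded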
# proKLK7 act: activators of human kallikrein-7 zymogen; P49862; purified proKLK7, EDANS-DABCYL substrate fluorescence; 100% is mature enzyme control, 0% vehicle; activation, % at 7 µM; 370,000 compounds, 0.9% hits; AID 652039;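 active means activation above the mean of all tested compounds plus 3 SD, computed per campaign excluding outliers beyond control limits, cut at about 13% in these data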
# Target sequence (P49862 whole entry, looked up): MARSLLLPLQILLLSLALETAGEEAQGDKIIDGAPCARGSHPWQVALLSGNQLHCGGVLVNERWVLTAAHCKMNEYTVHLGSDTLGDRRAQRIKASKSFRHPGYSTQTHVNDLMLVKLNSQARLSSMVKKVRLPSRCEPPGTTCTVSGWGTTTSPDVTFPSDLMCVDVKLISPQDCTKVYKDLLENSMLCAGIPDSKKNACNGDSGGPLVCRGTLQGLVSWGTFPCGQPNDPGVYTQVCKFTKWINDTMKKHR
# V-ATPase pH: alters yeast V-ATPase proton transport. 350,000 compounds, 0.37% hits. response, % at 10 µM. S. cerevisiae, pHLuorin cytosolic pH fluorescence; in the data active means response mostly above about 7.3%, no sharp cut-off; inactive means mostly below about 5.4%; further: actives read high
# Rce1 inhib: yeast Ras-converting enzyme inhibition. Q03530. yeast membranes, quenched prenylated peptide cleavage fluorescence. calls only. 290,000 compounds, 0.27% hits. AID 2563;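 active means fall in fluorescence gain of 50% or more versus controls, with final raw signal at or below 3038400; inconclusive means same 50% fall but final raw signal above 3038400; inactive means fall in fluorescence gain under 50%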;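 further: plate controls were neutral control wells for no effect and wells lacking membranes for full effect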
# Target sequence (Q03530 whole entry, looked up): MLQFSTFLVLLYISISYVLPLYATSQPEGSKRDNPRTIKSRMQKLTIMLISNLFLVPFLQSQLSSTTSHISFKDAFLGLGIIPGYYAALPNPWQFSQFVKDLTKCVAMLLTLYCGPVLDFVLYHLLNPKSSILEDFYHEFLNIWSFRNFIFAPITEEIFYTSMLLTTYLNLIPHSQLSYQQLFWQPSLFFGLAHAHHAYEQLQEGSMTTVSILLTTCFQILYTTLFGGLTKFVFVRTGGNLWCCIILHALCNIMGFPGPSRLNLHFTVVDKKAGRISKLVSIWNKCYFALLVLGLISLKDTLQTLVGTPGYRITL
# T cell modulator: modulates CD8 T cell binding to vesicles | 2C CD8+ T cell-vesicle binding, flow cytometry; active compounds read low | response (vesicle binding), % at 7 µM | 330,000 compounds, 0.068% hits | AID 2052;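 active means response, share of CD8 T cells binding vesicles, and their 90th percentile fluorescence all below set limits, cut at about 80% in these data, passing the limit was not always enough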;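 further: values below 100% mean blocked vesicle binding to the CD8+ T cells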
#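 Material: 2C TCR transgenic mouse naive CD8+ T cells, MACS-purified. Also added: QL9-charged Drosophila Ld/ICAM-1/B7-1 vesicles. Timing: binding 1.5 h at 37 °C. Measured by: high-throughput flow cytometry with anti-B7-1 and anti-CD8 staining. Read-out: percent CD8+ FL2 mean versus row control. Controls: Unloaded micro-vesicles (low), QL9 vesicles with 0.7% DMSO (high).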
# MIN6 prolif: inducers of beta-cell replication in MIN6 cells | MIN6 cells proliferation, ATPlite luminescence, 48 h; cells starved in 0.2% serum; 100% = growth in 10% serum | proliferation, % at 10 µM | 330,000 compounds, 0.29% hits | AID 2380;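 active means compounds whose signal lies at least 3.5 SD above the mean of all wells on their plate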;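 further: 0% = DMSO-treated cells in low-serum medium and 100% = 10% serum control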
# KLK7 act conf: proKLK7 activation, confirmation. 3,200 compounds, 68% hits. activation, % at 7 µM. purified proKLK7, EDANS-DABCYL substrate fluorescence; scaled: vehicle 0, mature enzyme 100. AID 686949. shares compounds with proKLK7 act;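 active means activation, as change over the incubation, above the mean of all tested compounds plus 3 SD, cut at about 13% in these data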
# EDANS interfere: optically interferes with EDANS-DABCYL signal, flagging KLK7 hits; shares compounds with proKLK7 act; EDANS-DABCYL substrate fluorescence interference, no enzyme, 4 h; solvent 0%, active enzyme control 100%; activation, % at 7 µM; 3,200 compounds, 80% hits;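 active means activation above the all-compound mean plus 3 SD, ignoring values outside control-based bounds, cut at about 4.8% in these data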;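 further: value is the 4 h activation minus the activation read at time zero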
# K7 EDANS ctr: EDANS fluorescence interference in dose response, no enzyme; 250 compounds, 20% hits; shares compounds with proKLK7 act; EC50, µM; EDANS-DABCYL peptide fluorescence interference;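 active means compounds that raise the fluorescence signal in this interference counterscreen, with EC50 at or below 10 µM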;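 further: intact quenched peptide substrate alone read at 355 nm excitation and 520 nm emission; signal is fluorescence gain from T0 to T4 after four hours at room temperature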
# Numbers without * were called inactive; i = inactive; ? = inconclusive; · = no result given.
SMILES,Yeast superoxide,proKLK7 act,V-ATPase pH,Rce1 inhib,T cell modulator,MIN6 prolif,KLK7 act conf,EDANS interfere,others
COCCCNC(=O)C[C@H]1C[C@H](C(=O)N2CCCCC2)[C@@]2(C)c3[nH]c4cc(-c5ccco5)ccc4c3CCN2C1=O,103.5,170.0*,3.3,·,·,·,87.9*,114.1*,
O=c1ccc2c(-c3ccccc3)c3ccc(O)cc3oc-2c1,128.2,24.8*,7.0,i,373.7,-5.9,49.2*,51.0*,
COCCCN1CCC2(CCC(c3ccccc3)CC2)C1=O (stereo unspecified),·,0.3,·,·,·,·,·,·,
CCCCCCCCCCCCCCCC(=O)Nc1ccn(C2OC(CO)C(O)C2O)c(=O)n1 (stereo unspecified),·,0.1,6.3,·,·,·,·,·,
COc1ccccc1-c1coc2c(CN3C(C)CCCC3C)c(O)ccc2c1=O (stereo unspecified),102.0,-3.4,1.4,i,250.0,-0.4,·,·,
CC1=C(C(=O)N(C(C)C)C(C)C)CC(CC(=O)NCCc2ccccn2)C(=O)N1Cc1ccc(C(C)(C)C)cc1 (stereo unspecified),·,-0.2,·,·,·,·,·,·,
C=CC(=O)Nc1sc2c(c1C(N)=O)CCCC2,81.7,0.5,9.0,i,431.7,-7.7,·,·,
CN(C)c1ccc(C2(c3ccc(N(C)C)cc3)OC(=O)c3cc(N)ccc32)cc1,102.4,-0.8,-6.5,i,180.8,0.0,·,·,
Cc1ccccc1OCCOC(=O)c1cc(S(=O)(=O)N2CCOCC2)ccc1C,·,0.0,0.1,·,·,·,·,·,
CCN(CC)CCN1C(=O)c2ccccc2NC1c1ccc(F)cc1 (stereo unspecified),99.0,91.5*,4.3,i,976.0,1.2,37.0*,34.5*,
O=C(COC(=O)c1ccc(S(=O)(=O)N2CCCC2)cc1)Nc1cccc(Cl)c1,97.0,-0.1,0.4,·,357.5,0.5,·,·,
COC(=O)[C@]12C[C@H](CC(=O)NCC3CCCCC3)C(=O)N(Cc3cccc4ccccc34)C1=C[C@H](C(C)(C)C)O[C@@H]2C,·,0.5,·,·,·,·,·,·,
C[C@]12c3[nH]c4cc(-c5ccco5)ccc4c3CCN1C(=O)[C@@H](CC(=O)NCCc1ccccn1)C[C@@H]2C(=O)N1CCOCC1,104.5,112.8*,-2.0,·,·,·,52.1*,67.9*,
O=c1[nH]c2cc3c(cc2cc1C(c1nnnn1CC1CCCO1)N1CCCC1)OCO3 (stereo unspecified),95.4,14.8*,13.8,i,443.7,0.0,9.2,9.4*,
COC(=O)c1ccc2c(c1)C(C)(C)C(/C=C/c1ccc(O)cc1)=[N+]2C,98.3,25.2*,-8.0,i,436.6,-5.6,0.0,2.5,
O=C(C[C@H]1C[C@H](C(=O)N2CCOCC2)[C@@]2(CCC3CCCC3)c3[nH]c4cc(-c5ccco5)ccc4c3CCN2C1=O)NCCN1CCOCC1,104.0,91.0*,-2.6,·,·,·,90.2*,100.7*,
Cc1nc(Nc2cccc(Cl)c2)c2oc3ccccc3c2n1,116.6,-71.7,-2.8,i,415.2,-6.0,·,·,
O=C1Nc2ccc(S(=O)(=O)NCCC3=CCCCC3)c3cccc1c23,114.6,18.0*,1.3,i,143.1,-0.3,11.6,19.1*,
COc1ccc(CNC(=O)c2ccc3c(c2)N(C)CCS3)cc1,84.0,34.7*,-0.9,i,401.1,1.4,7.8,33.3*,
O=C(/C=C/c1cccs1)NCc1ccc2c(c1)OCO2,79.4,-0.6,0.3,i,·,-1.5,·,·,
CC(C)OCCOc1ccc2oc(-c3ccco3)cc(=O)c2c1,101.5,24.1*,9.9,i,174.1,-2.5,37.3*,-6.0,K7 EDANS ctr=>69.5
O=C(Cn1nc(-c2ccccc2F)ccc1=O)Nc1ccc(S(=O)(=O)N2CCCCCC2)cc1,78.7,0.5,-0.8,i,417.7,-2.1,·,·,
COCCCNC(=O)C[C@H]1C[C@H](C(=O)N(C(C)C)C(C)C)[C@@]2(C)c3[nH]c4ccc(Cl)cc4c3CCN2C1=O,109.2,-0.1,-3.0,·,·,·,·,·,
CCCCNC(=O)c1ccc(C)c(NC(=O)C2=C(C)OCCS2)c1,112.5,-0.1,2.7,i,174.1,1.2,·,·,
COc1cc2sc(-c3ccc(S(C)(=O)=O)cc3)c(C(=O)NCCCCO)c2cc1OC,99.8,31.2*,-1.7,·,398.7,-3.1,22.3*,31.8*,
SMILES,Yeast superoxide,proKLK7 act,V-ATPase pH,Rce1 inhib,T cell modulator,MIN6 prolif,KLK7 act conf,EDANS interfere,others
Cc1ccc(NC(=O)c2sc3nc(CCl)[nH]c(=O)c3c2C)c(C)c1,·,0.6,3.1,·,·,·,·,·,
CCc1ccc(-c2cnc3nc[nH]c(=O)c3n2)cc1,94.8,15.4*,-3.1,i,i,-3.1,38.1*,39.4*,
CCCCN(CC)CCCNC(=O)c1cc2cc3ccc(C)cc3nc2o1,91.5,21.6*,0.7,i,223.6,0.2,8.1,13.3*,
CC(Oc1ccccc1F)C(=O)NNC(=O)Cc1ccc(S(=O)(=O)N2CCOCC2)s1 (stereo unspecified),·,0.3,-1.1,·,·,·,·,·,
Cc1ccc2nc(N3CCN(CCO)CC3)nc(-c3ccccc3)c2c1,104.2,20.5*,-0.7,i,758.1,-2.5,6.5,4.1*,
COc1ccc(-c2cc(C(F)(F)F)nc(SCC(=O)N3CC(C)OC(C)C3)n2)cc1OC (stereo unspecified),·,-0.9,2.1,i,·,·,·,·,
COc1ccccc1NC(=O)c1cc2c(s1)-c1ccccc1S(=O)(=O)C2,112.9,14.9*,-1.4,i,214.3,1.3,-18.9,-31.5,
Cc1ccc(C(=O)OCC(=O)N2CCC(c3ccccc3)=N2)cc1,99.6,-0.3,5.2,·,278.9,-1.3,·,·,
COc1ccc(NC(=O)CSc2nnc(-c3ccccc3)n2N)cc1,104.1,0.4,1.6,i,436.0,-0.6,·,·,
Cc1ccccc1-c1ccc2c(c1)[C@@H]1C[C@H](N(C)S(=O)(=O)c3ccc(Cl)cc3)[C@H]([C@H](C)O)CN1CC2,·,5.1,·,·,·,·,·,·,
Nc1ccc2oc(-c3ccc4nc[nH]c4c3)nc2c1,87.9,3.3,-1.9,i,294.8,-5.5,·,·,
C=C(C)COc1cc2oc(=O)c(CC(=O)N3C[C@H]4C[C@@H](C3)c3cccc(=O)n3C4)c(C)c2cc1Cl,90.2,15.7*,-1.6,i,72.2,-3.4,24.0*,25.4*,
COC(=O)c1ccccc1NC(=O)NCc1ccccn1,91.3,-0.3,2.6,i,241.5,-0.9,·,·,
CS(=O)(=O)Nc1ccc(-c2ccc3nccn3c2)cc1,·,0.4,·,·,·,·,·,·,
O=C(NN=C1CCCC1)c1cc(Cl)cc(Cl)c1O,103.2,17.5*,1.1,i,195.3,1.4,12.2,15.4*,
O=C(CCc1nc2ccccc2c(=O)[nH]1)Nc1nnc(SCc2ccccc2F)s1,125.8,-0.9,6.1,·,249.9,-7.5,·,·,
O=C1C(=O)N(Cc2ccncc2)C(c2cccc(O)c2)/C1=C(\O)c1ccc2c(c1)OCCO2 (stereo unspecified),108.1,15.4*,-9.4,i,276.3,-1.8,5.7,7.4*,
Cc1ccccc1C1N=C2Oc3ccccc3C=C2C(=O)N1 (stereo unspecified),·,35.0*,·,·,·,·,72.0*,72.6*,

# From PubChem
